The values that follow come from ChEMBL document CHEMBL4229550, “An antimycobacterial pleuromutilin analogue effective against dormant bacilli” (Bioorg Med Chem, 2018).

One data set relates to Escherichia coli. The data set can be described thus: Inhibition of protein translation/transcription in Escherichia coli S30 cell extract at 0.1 ug/ml using circular DNA with pBESTluc after 60 mins by luciferase reporter gene assay. In kind it is functional. The procedure, abridged:
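Coupled transcription/translation used E. coli S30 extract, amino acid mix and premix, with the pBESTluc template carrying firefly luciferase under the tac promoter. Compounds were added in DMSO and reactions were started with DNA. Incubation was 60 min at 37 °C, stopped on ice, and luciferase was read after adding assay substrate.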
A general note: A reporter such as luciferase makes a cellular process visible.

Data set [1] relates to Mycobacterium tuberculosis. The data set is described as follows: Bactericidal activity against non-replicating Mycobacterium tuberculosis CDC1551 expressing tdTomato infected in mouse J774A.1 cells at 2 times MIC up to 72 hrs by DAPI staining based fluorescence microscopic method. In kind it is functional, organism-based. An outline of the steps:
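J774A.1 macrophages are seeded at 1×10^5 cells/well in chamber slides and infected with tdTomato-expressing Mtb CDC1551 at MOI ≈10. […] Imaging is by fluorescence confocal microscopy.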

A further data set deals with Acinetobacter baumannii. The data set is described as follows: Bactericidal activity against Acinetobacter baumannii ATCC 19606 incubated for 24 hrs under aerobic condition by MABA. As to conditions: ATCC 19606 = CIP 70.34 = JCM 6841, 24 h. In kind it is functional. For orientation: The colour change of resazurin is a common sign of viable cells or microbes.
For the next data set, the system named is Klebsiella pneumoniae. The data set can be described thus: Antibacterial activity against Klebsiella pneumoniae ATCC 12019 incubated for 24 hrs under aerobic condition by MABA. As to conditions: ATCC 12019, 24 h, read-out: MIC100. In kind it is functional. An outline of the steps: (§1)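 Mid-log cultures at OD 0.5 were exposed to serial dilutions under aerobic conditions at 37 °C for 24 h. Resazurin was then added from a 0.08% stock for 1 h. MIC100 was the lowest concentration where the dye stayed blue (pink means growth). Absorbance was also read at 570 and 600 nm.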

A further data set has as its system Mus musculus. The data set is described as follows: Toxicity in po dosed Balb/c mouse assessed as effect on health measured for 7 days. In kind it is organism-based. The conditions noted are these: in vivo, 168 h.
The next data set relates to Enterococcus faecalis. The data set is described as follows: Antibacterial activity against Enterococcus faecalis ATCC 19433 incubated for 24 hrs under aerobic condition by MABA. In kind it is functional. As to conditions: ATCC 19433, 24 h, read-out: MIC100. An outline of the steps:
as §1

Data set [2] in a line: Cmax in Balb/c mouse at 30 mg/kg, po. In kind it is ADME, organism-based. Details: dose 30 mg/kg, route oral. The conditions noted are these: in vivo. An outline of the steps:
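Single oral dose of 30 mg/kg in BALB/c mice (n = 6). Serum PK parameters were t1/2, tmax, Cmax and AUC over 0–24 h and to infinity. Oral bioavailability F was calculated against the 3 mg/kg IV dose.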

Molecules are shown by their SMILES. Converted amounts (≈) assume the structure as drawn. The source made the active and inactive calls. No cut-off for these calls is given here.

For orientation: MBC means the lowest tested concentration that kills the bacteria rather than only halting them. A lower MBC goes with more potent killing. Usually Cmax stands for the peak of the concentration-time curve. On to `CC[C@]1(C)C[C@@H](OC(=O)CSC(C)(C)CNC(=O)[C@H](N)CC(C)C)[C@]2(C)[C@H](C)CC[C@]3(CC[C@@H](O)[C@H]32)[C@@H](C)[C@@H]1O`, for which the inhibition result in the data set with Escherichia coli was “Active”. For the same molecule, in data set [1], the outcome was Active. For the same molecule, the MBC in the data set with Acinetobacter baumannii was 3.13 µg/mL (≈ 5.37 µM). Further, the results for the MIC in the data set on Klebsiella pneumoniae and in the data set on Enterococcus faecalis were 12.5 µg/mL (≈ 21.4 µM) and 6.25 µg/mL (≈ 10.7 µM), respectively. Also, the MTD in the data set with Mus musculus was above 200 mg/kg. Further, the Cmax in data set [2] was found to be 1340 ng/mL.
